Source: PubChem BioAssay (several laboratories)
NTR1 ag: agonists of human neurotensin receptor NTR1. P30989. NTR1-U2OS beta-arrestin-GFP spot imaging, agonist mode. activation, % at 20 µM. 330,000 compounds, 0.17% hits;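 active = activation at or above 40% of the spot to cytoplasm intensity ratio, with at least 20 cells analyzed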
Tb MetRS inh: Trypanosoma brucei MetRS inhibition. purified T. brucei MetRS, ATP depletion, Kinase-Glo luminescence. inhibition, % at 11.9 µM. 360,000 compounds, 0.4% hits. AID 624268;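 active = inhibition above a per-plate cutoff of the control wells' mean inhibition plus 3 SD, cut at about 5.5% in these data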
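Material: T. brucei methionyl-tRNA synthetase, purified; reagent: substrates ATP, L-methionine and bulk Escherichia coli tRNA; dosing: 11.9 µM single point; timing: 15 min plus 2 h at 25 °C; detection: luminescence of leftover ATP; evaluation: % inhibition; control set: DMSO-only wells as low control; replicates: singlicate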
aDG glyco up: alpha-DG glycosylation activation. Pro5-aDG cells, alpha-DG glycosylation AlphaScreen (IIH6); 0% Pro5, 100% B10-LARGE cell signal. activation, % at 10 µM. 360,000 compounds, 0.22% hits. AID 624168;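 active = activation of at least 8% versus controls, or a plate z-score of at least 8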;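 also: Pro5 are CHO cells carrying HIG-tagged alpha-DG that lacks glycosylation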
TAG inh: triacylglycerol accumulation inhibition. H9c2 cells, Nile Red lipid (TAG) fluorescence; cells loaded with 200 µM oleic acid. inhibition, % at 12.5 µM. 230,000 compounds, 0.66% hits;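 active = pattern-corrected inhibition of lipid staining of at least 50% with the nuclear-stain viability signal not falling by more than 50%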
MC4R antag cAMP: blocks human MC4R cAMP signaling; MC4R-expressing cells, MTII-stimulated cAMP, LANCE TR-FRET; inhibition, % at 6.5 µM; 360,000 compounds, 0.48% hits; P32245;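 active = inhibition above its plate's cutoff, the mean of tested wells on that plate plus 3 SD, cut at about 29% in these data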
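Material: U2OS-MC4R stable cell line | Reagent: Melanotan II challenge after compound preincubation | Doses: One concentration, 6.5 µM nominal | Incubation: 30-min compound preincubation, 1-h Melanotan II challenge, 1-h detection, room temperature | Signal: TR-FRET cAMP assay | Replicates: One well per compound, no replicates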
MC4R ag barr: activates human MC4R beta-arrestin recruitment. P32245. U2OS MC4R beta-arrestin complementation, luminescence; percent of melanotan II response, DMSO zero. activation, % at 8.9 µM. 360,000 compounds, 0.98% hits. AID 540308;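 active = activation above a per-plate cutoff, the mean activation of sample wells on that plate plus 3 SD, cut at about 8% in these data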
MC4R barr conf: human MC4R beta-arrestin agonism confirmation; shares compounds with MC4R ag barr; U2OS MC4R beta-arrestin recruitment, luminescence; scaled DMSO 0%, Melanotan II 100%; activation, % at 8.9 µM; 2,400 compounds, 31% hits; AID 602192;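 active = mean activation across replicates above the hit cutoff set in the earlier primary screen, cut at about 8% in these data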
MOR-DOR barr ag: counter-screen for MC4R agonists: agonists of mu-delta opioid heterodimer. 2,400 compounds, 5.8% hits. activation, % at 9.2 µM. shares compounds with MC4R ag barr. AID 602194. U2OS PathHunter beta-arrestin, beta-gal luminescence; percent of deltorphin B response, DMSO zero;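 active = mean activation across replicates exceeds the hit threshold derived in the earlier primary screen, cut at about 18% in these data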
Target sequence (P35372 whole entry, looked up): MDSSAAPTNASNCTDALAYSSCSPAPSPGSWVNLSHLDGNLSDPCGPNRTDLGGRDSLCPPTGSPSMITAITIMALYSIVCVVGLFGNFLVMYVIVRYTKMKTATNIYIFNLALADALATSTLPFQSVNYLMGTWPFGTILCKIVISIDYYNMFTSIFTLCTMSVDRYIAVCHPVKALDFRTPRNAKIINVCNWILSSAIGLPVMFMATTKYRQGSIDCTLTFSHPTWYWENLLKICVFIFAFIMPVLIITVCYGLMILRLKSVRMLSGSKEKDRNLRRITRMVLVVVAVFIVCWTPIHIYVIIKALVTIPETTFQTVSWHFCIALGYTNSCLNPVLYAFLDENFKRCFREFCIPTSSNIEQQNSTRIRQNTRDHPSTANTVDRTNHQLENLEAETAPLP
Target sequence (P41143 whole entry, looked up): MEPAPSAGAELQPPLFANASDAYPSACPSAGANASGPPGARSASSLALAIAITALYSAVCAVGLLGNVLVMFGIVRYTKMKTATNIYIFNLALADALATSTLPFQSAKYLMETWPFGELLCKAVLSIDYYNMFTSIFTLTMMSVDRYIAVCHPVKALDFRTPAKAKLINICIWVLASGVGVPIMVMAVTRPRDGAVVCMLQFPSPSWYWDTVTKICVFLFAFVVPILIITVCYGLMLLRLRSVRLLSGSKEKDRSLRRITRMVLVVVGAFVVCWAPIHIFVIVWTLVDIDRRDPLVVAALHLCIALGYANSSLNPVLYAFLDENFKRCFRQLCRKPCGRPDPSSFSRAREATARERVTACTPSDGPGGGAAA
A number is an active result; 0 = inactive; - = no result shown. This is a sample that favours compounds with a hit; in the whole collection about 2.4% have one here.

SMILES	NTR1 ag	Tb MetRS inh	aDG glyco up	TAG inh	MC4R antag cAMP	MC4R ag barr	MC4R barr conf	MOR-DOR barr ag
CCOC(=O)[C@]12CCCC=C1N(Cc1ccc3c(c1)OCO3)C(=O)[C@H](CC(=O)NCC13CC4CC(CC(C4)C1)C3)C2	-	0	0	-	-	-	-	-
O=C(COC(=O)c1ccc2[nH]c3c(c2c1)CCCC3)Nc1ccc(Cl)cc1Cl	0	0	0	-	0	18	10	0
Cc1nc(NC(=O)c2cccc(-c3cc4ccccc4oc3=O)c2)ccc1Br	0	0	0	-	0	24.1	16.9	0
O=C(COn1nnc2ccc(Cl)cc21)NC12CC3CC(CC(C3)C1)C2	0	0	0	-	0	13	0	0
COc1ccccc1N1C(=O)c2ccccc2NC1c1ccncc1 (configuration not stated)	0	0	0	0	0	0	-	-
COc1ccc(-c2nsc(SCC(=O)Nc3ccc4c(c3)OCO4)n2)cc1	0	0	0	-	0	12	0	0
COc1ccc(OC)c(-c2cc(C(=O)NCc3ccc(Cl)cc3)no2)c1	0	0	0	0	0	10	0	0
Cc1ccc(C2CC(=O)NC(SCCC(C)C)=C2C#N)cc1 (configuration not stated)	0	0	0	0	0	9.6	0	0
O=C(Nc1ccc(-c2nc3c(ccc4ccccc43)o2)cc1)c1ccco1	0	0	0	-	0	15	0	0
N#Cc1ccc(S(=O)(=O)N2CCCCC2c2cc(C(=O)Nc3cccc4c3CCCC4)no2)cc1 (configuration not stated)	-	0	0	0	0	0	-	-
CCCCOc1ncnc2c1[nH]c1ccccc12	0	0	0	-	0	0	-	-
COc1cccc(/C=N/NC(=O)CCn2c3ccccc3c3ccccc32)c1	0	0	0	-	0	14.2	0	0
C=CCC[C@H](Cc1ccc(F)cc1)C(=O)OC[C@H](Cc1c[nH]c2ccccc12)NC(=O)[C@H](CC=C)CC(=O)N[C@H](CO)Cc1ccccc1	0	0	0	-	0	11	0	0
CC(C)Nc1nc(-c2cccnc2)nc(-c2ccccc2)c1C#N	0	0	0	-	0	0	-	-
CCCCOc1ccc(/C=N/NC(=S)Nc2cc(C)ccc2C)cc1	0	0	0	-	0	11.7	0	0
Cc1cc(Br)cn2c(Cc3ccsc3)c(C(C)(C)C)nc12	-	0	0	-	-	-	-	-
O=C(COC(=O)/C=C/c1cccc(Cl)c1)Nc1ccc(N2CCOCC2)cc1	0	0	0	0	0	9.8	0	0
Cc1ccc2c(COC(=O)c3ccccc3Br)cc(=O)oc2c1	0	0	0	-	0	9.7	0	0
Cc1sc2nc(C)n(/N=C/c3ccccc3O)c(=O)c2c1C	0	0	0	-	0	13	0	0
COc1ccc(Cn2c(O)c(C=Nc3ccc(O)cc3)c3ccccc3c2=O)cc1	0	0	0	-	0	0	-	-
Cc1ccc(NC(=O)Nc2nc3ccccc3s2)cc1NC(=O)Nc1nc2ccccc2s1	0	0	0	-	0	10	10	0
COC1=CC(=O)OC(c2ccccc2)C1 (configuration not stated)	-	0	0	-	-	-	-	-
CCCCn1nnnc1C1(C)CCC(=O)N1Cc1cccc(F)c1 (configuration not stated)	-	0	0	-	-	-	-	-
Cc1cccc(-n2nnnc2SCC(=O)c2cc(C)n(Cc3ccco3)c2C)c1	0	0	0	-	0	27	16	0
O=C1C2CCCN2C(c2ccc(F)cc2)N1c1ccc(Cl)cc1 (configuration not stated)	0	0	0	-	0	0	-	-
SMILES	NTR1 ag	Tb MetRS inh	aDG glyco up	TAG inh	MC4R antag cAMP	MC4R ag barr	MC4R barr conf	MOR-DOR barr ag
c1ccc2nc3c(ccc4ccccc43)cc2c1	-	0	0	0	0	0	-	-
Cc1cc(C)nc(Nc2nc(C(N)Cc3ccc(C(F)(F)F)cc3)cs2)n1 (configuration not stated)	-	0	0	0	0	10.5	25.7	0
CCc1ccc(C2NC(=S)NC3=C2C(=O)N(c2ccccc2OC)C(c2ccc(CC)cc2)N3)cc1 (configuration not stated)	0	0	0	0	0	17.9	13.9	0
CN1C2CCC1/C(=C\c1ccc(F)cc1)C(=O)/C2=C/c1ccc(F)cc1	0	0	0	-	0	0	-	-
COc1ccc(CC(N)c2csc(NC(=O)C(c3ccccc3)c3ccccc3)n2)cc1 (configuration not stated)	-	0	0	0	0	0	-	-
CCc1cc(-c2[nH]ncc2-c2ccc3c(c2)OCO3)c(O)cc1O	0	0	0	-	0	19	0	0
O=C(COC(=O)c1ccccc1Nc1ccccc1)NCc1ccccc1	0	0	0	-	0	25.3	0	0
COCCNC(=O)C1CCCN(C(=O)c2ccc3sccc3c2)CC1 (configuration not stated)	-	0	0	0	0	0	-	-
CCC(=O)Nc1nnc(SCC(=O)c2ccc3c(c2)Cc2ccccc2-3)s1	0	0	0	-	0	18	0	0
COc1ccc(-c2nnc3ccc(SCC(=O)Nc4nccs4)nn23)cc1OC	0	0	0	-	0	0	-	-
CC(=O)Nc1nnc(SCC(=O)c2ccc3c(c2)Cc2ccccc2-3)s1	0	0	0	-	0	12	0	0
COC(=O)[C@@]12C[C@@H](CC(=O)NCC3CCCCC3)C(=O)N(Cc3ccco3)C1=CCC(C)(C)C2	-	0	0	-	-	-	-	-
COc1ccc(OC)c(NC(=O)C2(C)CCN2Cc2ccsc2)c1 (configuration not stated)	-	0	0	0	0	0	-	-
Cc1ccc(C2=NN(S(=O)(=O)c3ccccc3)C(c3ccccc3O)C2)cc1 (configuration not stated)	-	0	0	0	0	12	9.7	0
CC1(C)CC[C@]2(CO)CC[C@]3(C)C(=CCC4[C@@]5(C)CC[C@H](O)[C@@](C)(CO)C5CC[C@]43C)[C@@H]2C1 (some centres not stated)	0	0	0	0	0	11.1	15.0	0
CC1(C(=O)NC2CCCC2)CCC(=O)N1CCc1c[nH]c2ccccc12 (configuration not stated)	-	0	0	-	-	-	-	-
Oc1ccccc1N=Cc1c(O)ccc2oc3c(c12)CCCC3	0	0	0	0	0	14	8.3	0
O=C1N[C@H](Cc2ccccc2)COC(=O)[C@@H](Cc2ccc(F)cc2)CC/C=C/C[C@H]1CC(=O)N(CCO)Cc1ccccc1	0	0	0	0	0	0	-	-
CCCCNC(=O)c1nc(-c2cccs2)oc1-c1ccc(Cl)cc1	-	0	0	-	-	-	-	-
COC(=O)c1sc2nc(C)nc(SCC(=O)Nc3sccc3C(N)=O)c2c1C	0	0	0	0	0	19	0	0
